Active and inactive are the calls of the source. The rule behind the calls is not given here.
Experiments:
[1] = Stability in human plasma assessed as compound remaining at 2 uM incubated for 60 mins by RF-MS analysis; format: ADME, cell-free; settings: read-out: Stability
Method in brief: (§1)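 Human plasma stability, plasma protein binding and liver microsome stability, each run in triplicate. Error deviations below 10 %.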

[2] = tested on: K562; test: Cytotoxicity against human K562 cells assessed as inhibition of cell growth incubated for 72 hrs by MTS assay; format: functional, cell-based; settings: K562, 72 h
Method in brief: (§2)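 MTS assay on eight human cancer lines and two non-tumour fibroblast lines. IC50 is the concentration that inhibits cell growth by 50 %. SD typically up to 15 % of the mean.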

[3] = tested on: CCRF-CEM; test: Inhibition of RNA synthesis in human CCRF-CEM cells at 1 times IC50 incubated for 24 hrs by BrU incorporation based flow cytometry; format: functional
Method in brief: (§3)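 Fixed in 1 % paraformaldehyde/0.05 % NP-40 (15 min at room temperature, then 4 °C overnight). Stained with cross-reacting anti-BrdU plus FITC secondary (45 min each), then PI/RNase A. Flow cytometry; % BrU-positive cells.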

[4] = tested on: CCRF-CEM; test: Induction of apoptosis in human CCRF-CEM cells assessed as upregulation of BID expression at 1 to 5 times IC50 incubated for 24 hrs by Western blotting analysis; format: functional, cell-based
Method in brief: (§4)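 30 µg protein per lane on SDS-PAGE, transferred to nitrocellulose, blocked in 5 % BSA/TBS-Tween. Primary antibodies overnight at 4 °C (Akt, P-Akt Ser473, STAT-3, caspase-3, PARP, cyclin D, cyclin A, Bcl-xL, Bak, Bid, Bim), then HRP secondary and ECL detection. GAPDH as loading control.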

[5] = Cytotoxicity against human BJ cells assessed as inhibition of cell growth incubated for 72 hrs by MTS assay; format: toxicity, cell-based; method in brief: as §2
[6] = tested on: CEM-DNR; test: Cytotoxicity against human CEM-DNR cells assessed as inhibition of cell growth incubated for 72 hrs by MTS assay; format: functional, cell-based; method in brief: as §2
[7] = tested on: A549; test: Cytotoxicity against human A549 cells assessed as inhibition of cell growth incubated for 72 hrs by MTS assay; format: functional, cell-based; settings: A549, 72 h; method in brief: as §2
[8] = tested on: CCRF-CEM; test: Induction of apoptosis in human CCRF-CEM cells assessed as early apoptotic cells at 5 times IC50 incubated for 24 hrs by Annexin V-FITC and PI staining based flow cytometric analysis (reference value: 2.1 %); format: functional
Method in brief: (§5)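 Washed in Ca2+-containing binding buffer, then stained 15 min at room temperature in the dark with Annexin V-FITC and propidium iodide (PI at half the kit-recommended level). Read at once by flow cytometry with a 488 nm laser, ≥10,000 cells. Debris excluded; quadrants viable, early apoptotic, late apoptotic/necrotic, necrotic. Three independent experiments.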

[9] = tested on: CCRF-CEM; test: Induction of apoptosis in human CCRF-CEM cells assessed as necrotic cells at 1 times IC50 incubated for 24 hrs by Annexin V-FITC and PI staining based flow cytometric analysis (reference value: 0.4 %); format: functional; method in brief: as §5
[10] = tested on: CCRF-CEM; test: Inhibition of RNA synthesis in human CCRF-CEM cells at 5 times IC50 incubated for 24 hrs by BrU incorporation based flow cytometry; format: functional; method in brief: as §3
[11] = tested on: CCRF-CEM; test: Induction of apoptosis in human CCRF-CEM cells assessed as viable cells at 5 times IC50 incubated for 24 hrs by Annexin V-FITC and PI staining based flow cytometric analysis (reference value: 97.4 %); format: functional; method in brief: as §5
[12] = tested on: CCRF-CEM; test: Inhibition of DNA synthesis in human CCRF-CEM cells at 1 times IC50 incubated for 24 hrs by BrdU incorporation based flow cytometry; format: functional
Method in brief: (§6)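 Fixed in ice-cold 70 % ethanol, DNA denatured in 2 M HCl for 30 min, neutralised with borax. Stained with anti-BrdU plus FITC secondary, then PI/RNase A for 1 h. Flow cytometry; % BrdU-positive cells.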

[13] = tested on: CCRF-CEM; test: Induction of apoptosis in human CCRF-CEM cells assessed as downregulation of BCL-XL expression at 5 times IC50 incubated for 24 hrs by Western blotting analysis; format: functional, cell-based; method in brief: as §4
[14] = tested on: Mitochondrial membrane; test: Induction of mitochondrial membrane potential depolarization in human CCRF-CEM cells assessed as fold increase in fluorescence intensity at 5 times IC50 incubated for 24 hrs by JC-1 staining based flow cytometry; format: cell membranes
[15] = Stability in human plasma assessed as compound remaining at 2 uM incubated for 15 mins by RF-MS analysis; format: ADME, cell-free; settings: read-out: Stability; method in brief: as §1
[16] = tested on: CCRF-CEM; test: Induction of apoptosis in human CCRF-CEM cells assessed as late apoptotic cells at 1 times IC50 incubated for 24 hrs by Annexin V-FITC and PI staining based flow cytometric analysis (reference value: 0.4 %); format: functional; method in brief: as §5
[17] = Stability in human plasma assessed as compound remaining at 2 uM incubated for 30 mins by RF-MS analysis; format: ADME, cell-free; settings: read-out: Stability; method in brief: as §1
[18] = tested on: U2OS; test: Cytotoxicity against human U2OS cells assessed as inhibition of cell growth incubated for 72 hrs by MTS assay; format: functional, cell-based; method in brief: as §2
[19] = tested on: CCRF-CEM; test: Induction of apoptosis in human CCRF-CEM cells assessed as viable cells at 1 times IC50 incubated for 24 hrs by Annexin V-FITC and PI staining based flow cytometric analysis (reference value: 97.4 %); format: functional; method in brief: as §5
[20] = tested on: CCRF-CEM; test: Induction of apoptosis in human CCRF-CEM cells assessed as necrotic cells at 5 times IC50 incubated for 24 hrs by Annexin V-FITC and PI staining based flow cytometric analysis (reference value: 0.4 %); format: functional; method in brief: as §5
[21] = tested on: CCRF-CEM; test: Induction of apoptosis in human CCRF-CEM cells assessed as upregulation of BIM expression at 1 to 5 times IC50 incubated for 24 hrs by Western blotting analysis; format: functional, cell-based; method in brief: as §4
[22] = tested on: CCRF-CEM; test: Induction of cell cycle arrest in human CCRF-CEM cells assessed as downregulation of total AKT expression at 5 times IC50 incubated for 24 hrs by Western blotting analysis; format: functional, cell-based; method in brief: as §4
[23] = Plasma protein binding in human assessed as fraction bound at 10 uM incubated for 4 hrs by rapid equilibrium dialysis based RF-MS analysis; format: ADME, cell-free; settings: read-out: PPB (converted); method in brief: as §1
[24] = tested on: HCT 116 TP53(-/-); test: Cytotoxicity against human HCT116-p53-null cells assessed as inhibition of cell growth incubated for 72 hrs by MTS assay; format: functional, cell-based; method in brief: as §2
[25] = tested on: CCRF-CEM; test: Cytotoxicity against human CCRF-CEM cells assessed as inhibition of cell growth incubated for 72 hrs by MTS assay; format: functional, cell-based; method in brief: as §2
[26] = tested on: CCRF-CEM; test: Inhibition of DNA synthesis in human CCRF-CEM cells at 5 times IC50 incubated for 24 hrs by BrdU incorporation based flow cytometry; format: functional; method in brief: as §6
[27] = tested on: CCRF-CEM; test: Induction of apoptosis in human CCRF-CEM cells assessed as downregulation of caspase-3 expression at 5 times IC50 incubated for 24 hrs by Western blotting analysis; format: functional, cell-based; method in brief: as §4
[28] = tested on: Mitochondrial membrane; test: Induction of mitochondrial membrane potential depolarization in human CCRF-CEM cells assessed as fold increase in fluorescence intensity incubated for 24 hrs by JC-1 staining based flow cytometry; format: cell membranes
[29] = tested on: CCRF-CEM; test: Induction of apoptosis in human CCRF-CEM cells assessed as early apoptotic cells at 1 times IC50 incubated for 24 hrs by Annexin V-FITC and PI staining based flow cytometric analysis (reference value: 2.1 %); format: functional; method in brief: as §5
[30] = tested on: CCRF-CEM; test: Induction of cell cycle arrest in human CCRF-CEM cells assessed as increase in accumulation of G0/G1 phase at 5 times IC50 incubated for 24 hrs by RNase/PI staining based flow cytometry; format: functional
Method in brief: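 Propidium iodide staining and flow cytometry with a 488 nm laser, ≥10,000 intact cells. Phase proportions compared with untreated cells; SEM of three independent experiments.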

[31] = tested on: CCRF-CEM; test: Induction of apoptosis in human CCRF-CEM cells assessed as late apoptotic cells at 5 times IC50 incubated for 24 hrs by Annexin V-FITC and PI staining based flow cytometric analysis (reference value: 0.4 %); format: functional; method in brief: as §5
[32] = Cytotoxicity against human K562-Tax cells assessed as inhibition of cell growth incubated for 72 hrs by MTS assay; format: functional, cell-based; method in brief: as §2
[33] = Metabolic stability in human liver microsomes assessed as parent compound remaining at 2 uM incubated for 60 mins in presence of NADPH by RF-MS analysis; format: ADME, Microsome; settings: read-out: Stability; method in brief: as §1
[34] = tested on: CCRF-CEM; test: Induction of cell cycle arrest in human CCRF-CEM cells assessed as downregulation of Cyclin D expression at 5 times IC50 incubated for 24 hrs by Western blotting analysis; format: functional, cell-based; method in brief: as §4
[35] = tested on: CCRF-CEM; test: Induction of cell cycle arrest in human CCRF-CEM cells assessed as downregulation of Cyclin A expression at 5 times IC50 incubated for 24 hrs by Western blotting analysis; format: functional, cell-based; method in brief: as §4
[36] = tested on: CCRF-CEM; test: Induction of cell cycle arrest in human CCRF-CEM cells assessed as downregulation of total STAT3 expression at 5 times IC50 incubated for 24 hrs by Western blotting analysis; format: functional, cell-based; method in brief: as §4
[37] = tested on: HCT-116; test: Cytotoxicity against human HCT-116 cells assessed as inhibition of cell growth incubated for 72 hrs by MTS assay; format: functional, cell-based; settings: HCT-116, 72 h; method in brief: as §2
[38] = Metabolic stability in human liver microsomes assessed as parent compound remaining at 2 uM incubated for 15 mins in presence of NADPH by RF-MS analysis; format: ADME, Microsome; settings: read-out: Stability; method in brief: as §1
[39] = Stability in human plasma assessed as compound remaining at 2 uM incubated for 120 mins by RF-MS analysis; format: ADME, cell-free; settings: read-out: Stability; method in brief: as §1
[40] = Metabolic stability in human liver microsomes assessed as parent compound remaining at 2 uM incubated for 30 mins in presence of NADPH by RF-MS analysis; format: ADME, Microsome; settings: read-out: Stability; method in brief: as §1
[41] = Cytotoxicity against human MRC5 cells assessed as inhibition of cell growth incubated for 72 hrs by MTS assay; format: toxicity, cell-based; method in brief: as §2

SMILES: CC1(C)[C@@H](O)CC[C@]2(C)[C@H]3CC[C@@H]4[C@H]5[C@H](c6cc7c(c(-c8ccccc8)c6)C(=O)N(c6ccc(N)cc6)C7=O)CC[C@]5(C(=O)O)CC[C@@]4(C)[C@]3(C)CC[C@@H]12
- remaining at 1 h, 2 µM [1]: 93%
- IC50 [2]: 20.9 µM
- inhibition (INH) [3]: 24%
- Activity [4]: Active
- IC50 at 72 h [5]: 40.6 µM
- IC50 [6]: 6.29 µM
- IC50 [7]: 21 µM
- Activity [8]: 7.8%
- Activity [9]: 0%
- inhibition (INH) [10]: 45.4%
- Activity [11]: 87.5%
- inhibition (INH) [12]: 30%
- Activity [13]: Active
- fold change (FC) [14]: > 20
- remaining at 0.25 h, 2 µM [15]: 106%
- Activity [16]: 2.8%
- remaining at 0.5 h, 2 µM [17]: 92%
- IC50 [18]: 15.6 µM
- Activity [19]: 92.4%
- Activity [20]: 0%
- Activity [21]: Active
- Activity [22]: Active; Slight Activity Observed
- fraction unbound at 4 h, 10 µM [23]: 0.37
- IC50 [24]: 17.1 µM
- IC50 [25]: 4.09 µM
- inhibition (INH) [26]: 13.6%
- Activity [27]: Active
- Activity [28]: Dose-dependent-effect
- Activity [29]: 4.8%
- Activity [30]: Active
- Activity [31]: 4.7%
- IC50 [32]: 4.34 µM
- remaining at 1 h, 2 µM [33]: 97%
- Activity [34]: Active
- Activity [35]: Active
- Activity [36]: Active
- IC50 [37]: 12 µM
- remaining at 0.25 h, 2 µM [38]: 100%
- remaining at 2 h, 2 µM [39]: 89%
- remaining at 0.5 h, 2 µM [40]: 102%
- IC50 at 72 h [41]: 19.4 µM

Reference: ChEMBL document CHEMBL6078712, “Triterpenoid phthalimides as selective anti-cancer agents targeting mitochondrial apoptosis” (Eur J Med Chem, 2025)
